The target in series [1] is T1, Phosphatidylinositol 4,5-bisphosphate 3-kinase catalytic subunit gamma isoform (Homo sapiens, UniProt P48736). Nature of the series: Inhibition of PI3Kgamma (unknown origin) using PIP2 as substrate after 15 mins in presence of [33P-ATP] by liquid scintillation counting method.
Series [2] is filed under the species Homo sapiens. Nature of the series: Selectivity ratio of Ki for PI3Kalpha (unknown origin) to Ki for PI3Kgamma (unknown origin).
Series [3] is filed under the species Homo sapiens. Nature of the series: Selectivity ratio of Ki for PI3Kbeta (unknown origin) to Ki for PI3Kgamma (unknown origin).
The species named for series [4] is Homo sapiens. Nature of the series: Selectivity ratio of Ki for PI3Kdelta (unknown origin) to Ki for PI3Kgamma (unknown origin).
The test system of the next series is MDR1. Nature of the series: Efflux ratio of permeability from basolateral to apical over apical to basolateral side in MDCK cells harboring MDR1. Format: ADME, cell-based, Canis lupus familiaris. The settings on record: dog. Put shortly:
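MDR1-MDCK monolayers; bidirectional transport. A-B permeability in x10-6 cm/s; efflux taken as the B-A/A-B ratio.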

A short description of series [5]: Clearance in iv dosed rat. Format: ADME, organism-based. The settings on record: in vivo. Put shortly:
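Rat, dog and monkey PK after dosing; clearance in mL/min/Kg.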

Series [6] concerns the target T1, Phosphatidylinositol 4,5-bisphosphate 3-kinase catalytic subunit gamma isoform. Nature of the series: Inhibition of PI3Kgamma in human THP1 cells assessed as inhibition of MCP1-induced Akt phosphorylation at […] residue preincubated for 1 hr followed by MCP1 stimulation for 3 mins by FACS analysis. Format: cell-based. An outline of the steps:
(§1)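 Akt phosphorylation was induced by MCP-1 in THP-1 cells or in splenocytes.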
Background: Flow cytometry measures light scatter and fluorescence of single cells or particles in a stream.

Series [7] has as its target Phosphatidylinositol-4,5-bisphosphate 3-kinase, catalytic subunit gamma (Rattus norvegicus, UniProt D3ZFJ0). Nature of the series: Inhibition of PI3Kgamma in rat spleenocytes assessed as inhibition of MCP1-induced Akt phosphorylation at […] residue preincubated for 1 hr followed by MCP1 stimulation for 3 mins by FACS analysis. The series is classed as cell-based. Put shortly: as §1

The test system of series [8] is Mus musculus. Nature of the series: Anti-inflammatory activity in MOG (35 to 55 residues)-induced EAE C57BL/6 mouse model assessed as inhibition of development of clinical symptoms at 3 to 30 mg/kg, po bid […]. Format: functional, organism-based. Put shortly: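 C57BL6 mice immunized with myelin oligodendrocyte glycoprotein in complete Freund's adjuvant containing Mycobacterium tuberculosis. Oral dosing BID at 3, 10 and 30 mg/Kg began at a clinical score of 0.5-1. Vehicle and positive-control groups were run alongside. Read-out: clinical EAE score plotted against time after onset.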

Series [9] relates to Mus musculus. Nature of the series: Anti-inflammatory activity in MOG (35 to 55 residues)-induced EAE C57BL/6 mouse model assessed as inhibition of development of clinical symptoms at 1 mg/kg, po qd measured on day 8 post MOG (35 to 55 residues) immunization. Format: functional, organism-based.
Series [10] is described as follows: Intrinsic clearance in rat hepatocytes assessed per million cells. Format: ADME, cell-based, Hepatocyte. The settings on record: read-out: CLH. An outline of the steps:
(§2)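 Intrinsic clearance in rat, dog, monkey and human hepatocytes; units µL/min/M cells.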

The nature of series [11]: Intrinsic clearance in human hepatocytes assessed per million cells. Format: ADME, cell-based, Hepatocyte. The note with it: read-out: CLH. Put shortly:
as §2

Series [12] can be described thus: Lipophilicity, log D of the compound at pH 7.4. Format: physicochemical. The settings on record: buffer.
The nature of series [13]: Half life in iv dosed rat. The series is classed as ADME, organism-based. The settings on record: in vivo.

Molecules are shown by their SMILES. Active and inactive are the calls of the source. The rule behind the calls is not given here. Bounds are passed on as bounds.

For orientation: Ki means the equilibrium dissociation constant of an inhibitor or competing ligand from its target. By efflux ratio is commonly meant a quotient of directional permeabilities that is used to spot active efflux. Usually clearance stands for the volume of plasma or blood freed of the substance per unit of time. A high value points to efficient removal. As a reminder, the IC50 is the midpoint of a concentration-inhibition curve. Broadly, the logD is lipophilicity at a set pH, counting ionised and neutral species. By half-life is commonly meant the time in which the quantity being followed falls by half.

T1 sequence (P48736 whole entry, canonical isoform): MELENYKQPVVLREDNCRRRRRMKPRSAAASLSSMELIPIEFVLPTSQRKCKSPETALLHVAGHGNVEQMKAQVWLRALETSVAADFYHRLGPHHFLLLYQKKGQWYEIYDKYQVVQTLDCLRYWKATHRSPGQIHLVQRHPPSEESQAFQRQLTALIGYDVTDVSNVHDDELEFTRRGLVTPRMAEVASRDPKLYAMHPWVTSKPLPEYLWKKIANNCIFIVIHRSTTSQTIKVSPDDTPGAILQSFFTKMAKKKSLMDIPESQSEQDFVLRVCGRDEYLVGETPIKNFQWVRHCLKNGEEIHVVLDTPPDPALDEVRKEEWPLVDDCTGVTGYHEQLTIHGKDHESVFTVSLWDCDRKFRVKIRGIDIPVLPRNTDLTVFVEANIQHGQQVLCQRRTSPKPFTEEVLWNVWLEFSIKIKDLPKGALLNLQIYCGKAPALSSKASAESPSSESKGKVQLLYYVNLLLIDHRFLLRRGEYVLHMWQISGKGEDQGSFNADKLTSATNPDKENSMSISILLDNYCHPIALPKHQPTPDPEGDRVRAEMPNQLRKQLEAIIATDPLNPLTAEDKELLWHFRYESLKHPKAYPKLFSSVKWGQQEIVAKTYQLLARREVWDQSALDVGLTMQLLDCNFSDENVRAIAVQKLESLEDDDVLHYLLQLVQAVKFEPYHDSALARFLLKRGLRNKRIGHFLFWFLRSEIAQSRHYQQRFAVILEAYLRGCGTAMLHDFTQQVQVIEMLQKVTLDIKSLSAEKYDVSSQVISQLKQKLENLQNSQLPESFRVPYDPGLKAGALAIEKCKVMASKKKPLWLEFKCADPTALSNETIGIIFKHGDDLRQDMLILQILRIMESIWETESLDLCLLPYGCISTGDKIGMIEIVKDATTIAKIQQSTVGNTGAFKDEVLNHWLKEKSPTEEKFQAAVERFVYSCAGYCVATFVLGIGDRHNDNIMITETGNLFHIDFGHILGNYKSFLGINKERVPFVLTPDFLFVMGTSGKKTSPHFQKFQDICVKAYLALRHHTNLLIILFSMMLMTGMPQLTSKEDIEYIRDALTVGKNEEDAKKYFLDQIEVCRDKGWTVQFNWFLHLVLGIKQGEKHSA
Phosphatidylinositol-4,5-bisphosphate 3-kinase, catalytic subunit gamma, sequence (D3ZFJ0 whole entry): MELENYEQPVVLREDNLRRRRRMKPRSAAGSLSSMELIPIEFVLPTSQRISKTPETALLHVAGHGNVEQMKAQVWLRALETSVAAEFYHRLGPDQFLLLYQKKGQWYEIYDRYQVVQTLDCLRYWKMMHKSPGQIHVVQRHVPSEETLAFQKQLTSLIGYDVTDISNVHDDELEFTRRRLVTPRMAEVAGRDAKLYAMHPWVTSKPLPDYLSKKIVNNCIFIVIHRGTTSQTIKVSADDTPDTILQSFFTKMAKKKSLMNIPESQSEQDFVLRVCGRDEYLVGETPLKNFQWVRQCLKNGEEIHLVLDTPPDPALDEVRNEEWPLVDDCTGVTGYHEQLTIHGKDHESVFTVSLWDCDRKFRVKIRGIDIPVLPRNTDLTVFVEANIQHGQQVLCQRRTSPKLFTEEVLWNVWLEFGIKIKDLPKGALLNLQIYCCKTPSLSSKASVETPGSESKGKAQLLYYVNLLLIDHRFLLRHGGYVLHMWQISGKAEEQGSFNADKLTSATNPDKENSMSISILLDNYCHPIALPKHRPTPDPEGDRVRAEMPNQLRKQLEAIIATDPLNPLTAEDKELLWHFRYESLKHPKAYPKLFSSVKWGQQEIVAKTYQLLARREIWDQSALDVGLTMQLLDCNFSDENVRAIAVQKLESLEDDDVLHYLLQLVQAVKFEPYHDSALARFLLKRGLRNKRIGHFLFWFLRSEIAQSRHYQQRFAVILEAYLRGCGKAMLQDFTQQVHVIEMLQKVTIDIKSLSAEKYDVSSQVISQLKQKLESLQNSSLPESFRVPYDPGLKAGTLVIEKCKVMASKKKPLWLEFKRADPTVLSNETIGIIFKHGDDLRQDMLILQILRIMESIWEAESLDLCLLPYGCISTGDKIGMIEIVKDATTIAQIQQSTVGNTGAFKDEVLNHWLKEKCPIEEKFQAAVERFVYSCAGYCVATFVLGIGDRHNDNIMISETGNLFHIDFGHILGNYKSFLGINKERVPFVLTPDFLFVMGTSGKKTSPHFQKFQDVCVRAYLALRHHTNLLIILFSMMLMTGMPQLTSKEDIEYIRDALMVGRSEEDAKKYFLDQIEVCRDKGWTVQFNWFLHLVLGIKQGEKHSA

Take `COc1cc(-c2ccc3c(n2)CN(c2cnn(CC#N)c2)C3=O)cnc1OC`: the Ki in [1] lay within 3 to 4 nM.

As to `C#CCn1cc(N2Cc3nc(-c4cnc(OC)c(OC)c4)ccc3C2=O)cn1`, in series [1], the Ki was determined as 9 nM. In addition, the Ratio Ki in the series filed under Homo sapiens [2] is 11; in the series listed under Homo sapiens [3] it was 25; in the series listed under Homo sapiens [4], 12.

With `COc1cc(-c2ccc3c(n2)CN(c2cnn(C)c2)C3=O)cnc1OC`, in [1], the Ki turned out to be 60 nM. The Ratio Ki came to 5 in the series listed under Homo sapiens [2], 9 in the series filed under Homo sapiens [3] and 3 in the series listed under Homo sapiens [4]. Also, the efflux ratio in the series with MDR1 is 2.5.

As to `COc1cc(-c2ccc3c(c2)CN(c2cnn(CC#N)c2)C3=O)cnc1OC`, the inhibition constant Ki in [1] is 6 nM. In addition, the Ratio Ki came to 51 in the series listed under Homo sapiens [2], 27 in the series filed under Homo sapiens [3] and 17 in the series listed under Homo sapiens [4]. The clearance in series [5] was determined as 56 mL/min/kg.

For `COc1cc(-c2ccc3c(n2)CN(c2cnn(CCC#N)c2)C3=O)cnc1OC`, in series [1], the Ki came out at 20 nM. The Ratio Ki was found to be 11 in the series filed under Homo sapiens [2], 10 in the series filed under Homo sapiens [3] and 4 in the series filed under Homo sapiens [4].

For `COc1cc(-c2ccc3c(n2)CN(c2cnn(CC(F)(F)F)c2)C3=O)cnc1OC`, the Ki in series [1] is 4 nM. Also, the IC50 in series [6] was found to be 280 nM.

Turning to `CCn1cc(N2Cc3nc(-c4cnc(OC)c(OC)c4)ccc3C2=O)cn1`, the Ki in [1] was determined as 8 nM. Besides, the Ratio Ki worked out at 25 in the series filed under Homo sapiens [2], 39 in the series listed under Homo sapiens [3] and 14 in the series filed under Homo sapiens [4].

Consider `COc1cc(-c2ccc3c(n2)[C@@H](C)N(c2cnn(CC(F)(F)F)c2)C3=O)cnc1OC`, for which, in series [7], the IC50 was 210 nM. Also, in the series on Mus musculus [8], the result was Active.

For the compound `CCCCCCCCc1ccc(CCC(N)(CO)CO)cc1`, the outcome in the series on Mus musculus [9] was Active.

On to `COc1ccc(-c2ccc3c(c2)CN(c2cccc(CC#N)c2)C3=O)cc1OC`, for which, in [1], the Ki was 160 nM. Further, the Ratio Ki was over 25 in the series listed under Homo sapiens [2], over 25 in the series filed under Homo sapiens [3] and 7 in the series filed under Homo sapiens [4]. The hepatocyte CLint in series [10] was found to be 111 µL/min/1e6 cells; in series [11], 26 µL/min/1e6 cells. The compound also returned a clearance in series [5] of 116 mL/min/kg. Also, the logD in series [12] is 4.1.

For the compound `COc1cc(-c2ccc3c(n2)CN(c2cnn(C(C)(C)C#N)c2)C3=O)cnc1OC`, the Ki in [1] came to 28 nM. Besides, the Ratio Ki in the series listed under Homo sapiens [2] was 15; in the series listed under Homo sapiens [3], 25; in the series listed under Homo sapiens [4], 10.

Turning to `COc1cc(-c2ccc3c(n2)C(C)(C)N(c2cnn(CC(F)(F)F)c2)C3=O)cnc1OC`, in [1], the Ki turned out to be 11 nM. In addition, the values for the Ratio Ki in the series listed under Homo sapiens [2], in the series listed under Homo sapiens [3] and in the series filed under Homo sapiens [4] were 33, 12 and 10, respectively. Moreover, the clearance in series [5] was found to be 6.3 mL/min/kg. Further, the half-life in series [13] is 6.6 h. For the same compound, the IC50 in series [6] stood at 340 nM.

On to `COc1cc(-c2ccc3c(n2)CN(c2cn[nH]c2)C3=O)cnc1OC`, for which the Ki in [1] is 11 nM. For the same compound, the Ratio Ki in the series filed under Homo sapiens [2] came to 34; in the series listed under Homo sapiens [3], 32; in the series listed under Homo sapiens [4], 42.

For the compound `COc1cc(-c2ccc3c(c2)CN(c2cccc(CC#N)c2)C3=O)cnc1OC`, the Ki in [1] is 35 nM. For the same compound, the Ratio Ki in the series filed under Homo sapiens [2] was found to be 40; in the series listed under Homo sapiens [3], 11; in the series filed under Homo sapiens [4], 16. In addition, the hepatocyte CLint was determined as 88 µL/min/1e6 cells in series [10] and 30 µL/min/1e6 cells in [11]. The compound further gave a clearance in series [5] of 160 mL/min/kg.

On to `COc1cc(-c2ccc3c(n2)CN(c2cnn(CC(F)F)c2)C3=O)cnc1OC`, for which the Ki in series [1] turned out to be 9 nM. The Ratio Ki came to 22 in the series listed under Homo sapiens [2], 12 in the series filed under Homo sapiens [3] and 5 in the series listed under Homo sapiens [4].
